Assay results from ChEMBL document CHEMBL4364341, “Radiosensitization of Head and Neck Squamous Cell Carcinoma (HNSCC) by a Podophyllotoxin” (ACS Med Chem Lett, 2019).
Active and inactive are the calls of the source. The rule behind the calls is not given here.

Tests used:
[1] = test system: SCC-25; test: Synergistic antiproliferative activity against human SCC25 cells assessed as reduction in colony formation unit followed by irradiation with 5 Gy IR and measured after 10 to 14 days by crystal violet staining based assay; format: functional, cell-based
[2] = test system: SCC-25; test: Antiproliferative activity against human SCC25 cells assessed as reduction in cell viability at 1 uM after 6 days by MTT assay relative to control; format: functional, cell-based
Procedure, shortened: (§1)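 FaDu or SCC-25 cells were grown in DMEM with 10% FBS at 37 °C and 5% CO2. They were seeded at 1000 cells/well in 96-well plates for 24 h, then dosed with compound (fresh DMSO stock diluted in medium) or vehicle. After 1 h, X-rays were given with a sliding 5 mm lead shield, so one plate held 0, 2.5, 5 and 10 Gy columns. After 6 days, MTT (0.5 mg/mL, 45 min) was added, then DMSO, and A570 was read. Values were normalised to the unirradiated vehicle control. Fractional inhibition = 1 − surviving fraction.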

[3] = test system: SCC-25; test: Synergistic induction of cell cycle arrest in human SCC25 cells assessed as decrease in accumulation at G0/G1 phase at 0.5 uM followed irradiation with 5Gy IR incubated for 24 hrs by propidium iodide staining based flow cytometry; format: functional
Procedure, shortened: (§2)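 FaDu or SCC-25 cells, untreated, given 5 Gy IR, drug, or drug plus 5 Gy. Cell-cycle distribution by propidium iodide staining and flow cytometry at 6 h and 24 h after treatment. G0/G1, S and G2/M fractions compared with control by t test.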

[4] = test system: FaDu; test: Synergistic antiproliferative activity against human FADU cells assessed as fractional inhibition at 0.05 uM preincubated for 1 hr followed by irradiation with 2.5 Gy IR and measured after 6 days by MTT assay (reference value: 0.131); format: functional; procedure, shortened: as §1
[5] = test system: FaDu; test: Synergistic antiproliferative activity against human FADU cells assessed as fractional inhibition at 5 uM preincubated for 1 hr followed by irradiation with 2.5 Gy IR and measured after 6 days by MTT assay (reference value: 0.131); format: functional; procedure, shortened: as §1
[6] = test system: FaDu; test: Synergistic antiproliferative activity against human FADU cells assessed as fractional inhibition at 0.05 uM preincubated for 1 hr followed by irradiation with 5 Gy IR and measured after 6 days by MTT assay (reference value: 0.097); format: functional; procedure, shortened: as §1
[7] = test system: FaDu; test: Synergistic antiproliferative activity against human FADU cells assessed as fractional inhibition at 0.5 uM preincubated for 1 hr followed by irradiation with 5 Gy IR and measured after 6 days by MTT assay (reference value: 0.097); format: functional; procedure, shortened: as §1
[8] = test system: FaDu; test: Synergistic antiproliferative activity against human FADU cells assessed as fractional inhibition at 0.005 uM preincubated for 1 hr followed by irradiation with 10 Gy IR and measured after 6 days by MTT assay (reference value: 0.388); format: functional; procedure, shortened: as §1
[9] = test system: FaDu; test: Synergistic antiproliferative activity against human FADU cells assessed as combination index at 5 uM preincubated for 1 hr followed by irradiation with 2.5 Gy IR and measured after 6 days by MTT assay; format: functional
Procedure, shortened: (§3)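 Combination index was calculated by the Chou–Talalay median-effect method from the 6-day MTT viability data of the single-plate compound/X-ray (2.5, 5, 10 Gy) design. CI < 1 denotes synergy, CI = 1 additivity and CI > 1 antagonism.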

[10] = test system: FaDu; test: Synergistic antiproliferative activity against human FADU cells assessed as combination index at 0.5 uM preincubated for 1 hr followed by irradiation with 5 Gy IR and measured after 6 days by MTT assay; format: functional; procedure, shortened: as §3
[11] = test system: SCC-25; test: Antiproliferative activity against human SCC25 cells assessed as fractional inhibition at 0.5 uM after 6 days in absence of irradiation by MTT assay; format: functional; procedure, shortened: as §1
[12] = test system: SCC-25; test: Synergistic antiproliferative activity against human SCC25 cells assessed as fractional inhibition at 0.005 uM preincubated for 1 hr followed by irradiation with 2.5 Gy IR and measured after 6 days by MTT assay (reference value: 0.011); format: functional
Procedure, shortened: (§4)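 SCC-25 cells seeded 1000/well in 96-well plates in DMEM/10% FBS and left 24 h. Drug or vehicle added, then after 1 h X-irradiated to 2.5, 5 or 10 Gy on one plate using a shifted lead shield. Plates incubated 6 days, then MTT (0.5 mg/mL, 45 min), DMSO solubilisation, absorbance at 570 nm. Fractional inhibition = 1 − fraction of surviving cells.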

[13] = test system: SCC-25; test: Synergistic antiproliferative activity against human SCC25 cells assessed as fractional inhibition at 5 uM preincubated for 1 hr followed by irradiation with 10 Gy IR and measured after 6 days by MTT assay (reference value: 0.347); format: functional; procedure, shortened: as §4
[14] = test system: SCC-25; test: Synergistic antiproliferative activity against human SCC25 cells assessed as combination index at 5 uM preincubated for 1 hr followed by irradiation with 5 Gy IR and measured after 6 days by MTT assay; format: functional
Procedure, shortened: (§5)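 SCC-25 cells grown in DMEM with 10% FBS at 37 °C, 5% CO2, seeded 1000 cells/well in 96-well plates and left 24 h. Drug in DMSO, diluted in complete medium, added 1 h before X-irradiation. A movable 5 mm lead shield gave 0, 2.5, 5 or 10 Gy on one plate. After 6 days, MTT readout at 570 nm. Combination index by Chou–Talalay from viability data.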

[15] = test system: SCC-25; test: Synergistic antiproliferative activity against human SCC25 cells assessed as combination index at 0.5 uM preincubated for 1 hr followed by irradiation with 10 Gy IR and measured after 6 days by MTT assay; format: functional; procedure, shortened: as §5
[16] = test system: SCC-25; test: Synergistic induction of cell cycle arrest in human SCC25 cells assessed as increase in accumulation at G2/M phase at 0.5 uM followed irradiation with 5Gy IR incubated for 24 hrs by propidium iodide staining based flow cytometry; format: functional; procedure, shortened: as §2
[17] = test system: FaDu; test: Induction of cell cycle arrest in human FADU cells assessed as decrease in cyclin B1 at 0.5 uM incubated for 48 hrs by immunoblot analysis; format: functional, cell-based
Procedure, shortened: (§6)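 FaDu cells received compound at 0.5 μM, 5 Gy IR, or both. After 48 h, lysates were immunoblotted for NRF2, cyclin B1, CDK1, Bax and Bcl-2. Membranes were then stripped and reprobed for β-actin as the loading control.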

[18] = test system: FaDu; test: Induction of apoptosis in human FADU cells assessed as decrease in Bcl2 at 0.5 uM incubated for 48 hrs by immunoblot analysis; format: functional, cell-based; procedure, shortened: as §6
[19] = test system: FaDu; test: Synergistic induction of cell cycle arrest in human FADU cells assessed as decrease in CDK1 at 0.5 uM followed by irradiation with 5 Gy IR incubated for 48 hrs by immunoblot analysis; format: functional, cell-based
Procedure, shortened: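 FaDu cells received drug, 5 Gy IR, or both; vehicle-only controls. Lysates collected after 48 h and immunoblotted with primary antibodies to NRF2, cyclin B1, CDK1, Bax and Bcl-2. Membranes stripped and reprobed for beta-actin as loading control.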

[20] = test system: FaDu; test: Inhibition of colony formation in human FADU cells incubated for 10 to 14 days by crystal violet staining based assay; format: functional, cell-based

In the case of `COc1ccc2c(c1)N(CCO)C1=C(C(=O)OC1)C2c1ccccc1` (stereo not given), the inhibition [1] is reported as “Dose-dependent effect”, the inhibition [2] is reported as “inactive” and the Activity [3] is reported as “Active”. The “fractional inhibitory concentration index (FICI)” value [4] was 0.383, the “fractional inhibitory concentration index (FICI)” value [5] was 0.501 and the “fractional inhibitory concentration index (FICI)” value [6] was 0.239. The “fractional inhibitory concentration index (FICI)” value [7] was 0.425, the “fractional inhibitory concentration index (FICI)” value [8] was 0.346 and the CI [9] was 1.225. The CI [10] was 0.603, the “fractional inhibitory concentration index (FICI)” value [11] was 0.361 and the “fractional inhibitory concentration index (FICI)” value [12] was 0.015. For the same molecule, the “fractional inhibitory concentration index (FICI)” value [13] was 0.71, the CI [14] was 0.652 and the CI [15] was 0.663. The “fold change (FC)” value [16] was 2, the Activity [17] was “Active” and the Activity [18] was “Active”. For the same molecule, the Activity [19] was “Active” and the IC50 [20] was 6.5 µM.
